Results taken from ChEMBL document CHEMBL3627623, “Catecholic amides as potential selective phosphodiesterase 4D inhibitors: Design, synthesis, pharmacological evaluation and structure-activity relationships” (Bioorg Med Chem, 2015).

Tests used:
Phosphodiesterase 4 = Phosphodiesterase 4 (Homo sapiens, UniProt P27815+Q08499+Q07343+Q08493); experiment: Inhibition of core catalytic domains of human PDE4 using AM-Cyclic-3',5'-AMP after 60 mins by fluorescence polarization assay; type: protein assay
[1] = molecular target: 3',5'-cyclic-AMP phosphodiesterase 4D (Homo sapiens, UniProt Q08499); experiment: Inhibition of human full-length PDE4D7 using AM-Cyclic-3',5'-AMP after 60 mins by fluorescence polarization assay
Sequence of 3',5'-cyclic-AMP phosphodiesterase 4D (Q08499 whole entry): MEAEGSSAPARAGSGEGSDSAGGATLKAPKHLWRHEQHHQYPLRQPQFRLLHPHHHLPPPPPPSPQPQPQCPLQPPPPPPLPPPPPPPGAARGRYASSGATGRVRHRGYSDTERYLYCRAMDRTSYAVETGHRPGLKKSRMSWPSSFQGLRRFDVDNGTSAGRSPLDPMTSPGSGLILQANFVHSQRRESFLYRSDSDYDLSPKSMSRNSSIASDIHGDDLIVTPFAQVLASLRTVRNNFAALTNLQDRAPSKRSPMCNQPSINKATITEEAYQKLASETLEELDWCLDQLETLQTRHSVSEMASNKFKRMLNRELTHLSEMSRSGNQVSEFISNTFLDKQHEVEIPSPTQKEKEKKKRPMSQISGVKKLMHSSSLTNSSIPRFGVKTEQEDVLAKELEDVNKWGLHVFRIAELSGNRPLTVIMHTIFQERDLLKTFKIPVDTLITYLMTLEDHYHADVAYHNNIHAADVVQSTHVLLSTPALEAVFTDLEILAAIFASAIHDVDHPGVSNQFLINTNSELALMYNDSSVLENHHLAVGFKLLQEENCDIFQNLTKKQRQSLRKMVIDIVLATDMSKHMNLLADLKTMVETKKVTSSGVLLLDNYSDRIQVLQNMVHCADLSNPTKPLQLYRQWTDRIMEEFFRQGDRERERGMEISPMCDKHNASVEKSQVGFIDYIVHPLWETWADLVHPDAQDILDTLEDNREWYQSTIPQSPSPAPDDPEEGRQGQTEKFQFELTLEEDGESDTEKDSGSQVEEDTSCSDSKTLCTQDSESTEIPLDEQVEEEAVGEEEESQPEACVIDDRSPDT

Homo sapiens [2] = organism: Homo sapiens; experiment: Selectivity ratio of IC50 for human full-length PDE4B1 to IC50 for human full-length PDE4D7
[3] = molecular target: 3',5'-cyclic-AMP phosphodiesterase 4B (Homo sapiens, UniProt Q07343); experiment: Inhibition of human full-length PDE4B1 using AM-Cyclic-3',5'-AMP after 60 mins by fluorescence polarization assay
Sequence of 3',5'-cyclic-AMP phosphodiesterase 4B (Q07343 whole entry): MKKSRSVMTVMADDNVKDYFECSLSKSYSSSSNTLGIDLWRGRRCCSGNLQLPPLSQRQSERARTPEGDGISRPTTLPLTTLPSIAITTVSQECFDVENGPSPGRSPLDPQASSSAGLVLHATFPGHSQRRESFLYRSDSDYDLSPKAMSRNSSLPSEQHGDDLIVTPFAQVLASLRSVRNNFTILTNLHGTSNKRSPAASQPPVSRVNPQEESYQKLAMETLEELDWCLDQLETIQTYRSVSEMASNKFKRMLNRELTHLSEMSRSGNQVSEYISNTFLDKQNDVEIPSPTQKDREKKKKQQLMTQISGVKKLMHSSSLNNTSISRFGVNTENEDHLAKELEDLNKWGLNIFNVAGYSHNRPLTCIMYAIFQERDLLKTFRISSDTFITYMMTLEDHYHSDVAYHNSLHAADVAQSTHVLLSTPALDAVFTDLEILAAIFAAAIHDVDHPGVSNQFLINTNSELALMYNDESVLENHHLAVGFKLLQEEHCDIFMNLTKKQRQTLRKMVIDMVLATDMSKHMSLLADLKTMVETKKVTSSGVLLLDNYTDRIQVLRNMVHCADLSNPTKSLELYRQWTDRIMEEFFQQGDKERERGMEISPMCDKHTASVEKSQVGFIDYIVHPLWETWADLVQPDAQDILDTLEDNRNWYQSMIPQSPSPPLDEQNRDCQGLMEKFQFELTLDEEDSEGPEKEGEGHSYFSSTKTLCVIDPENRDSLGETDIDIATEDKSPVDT

Homo sapiens [4] = organism: Homo sapiens; experiment: Selectivity ratio of IC50 for PDE4B1 (unknown origin) to IC50 for PDE4D7 (unknown origin)
Homo sapiens [5] = organism: Homo sapiens; experiment: Selectivity ratio of IC50 for PDE4B2 (unknown origin) to IC50 for PDE4D3 (unknown origin)
Homo sapiens [6] = organism: Homo sapiens; experiment: Selectivity ratio of IC50 for PDE4B2 (unknown origin) to IC50 for PDE4D4 (unknown origin)
Homo sapiens [7] = organism: Homo sapiens; experiment: Selectivity ratio of IC50 for PDE4B (unknown origin) to IC50 for PDE4D (unknown origin)
[8] = molecular target: cAMP and cAMP-inhibited cGMP 3',5'-cyclic phosphodiesterase 10A (Homo sapiens) (UniProt Q9Y233); experiment: Inhibition of human PDE10A2 using AM-Cyclic-3',5'-AMP at 10 uM after 60 mins by fluorescence polarization assay
Summary of the method: (§1)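 Recombinant human PDE isoforms in 40 mM MOPS pH 7.5, 0.5 mM EDTA, 15 mM MgCl2, 0.15 mg/mL BSA, 1 mM DTT, 0.05% Proclin 200. […] Final DMSO 1%; 60 min at 25 °C. Binding agent was added, then 1 h more. Fluorescence polarization read at ex 360/em 480 nm. IC50 or single-concentration % inhibition; mean of two experiments.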

[9] = molecular target: High affinity cAMP-specific and IBMX-insensitive 3',5'-cyclic phosphodiesterase 8A (Homo sapiens) (UniProt O60658); experiment: Inhibition of human PDE8A1 using AM-Cyclic-3',5'-AMP at 10 uM after 60 mins by fluorescence polarization assay; summary of the method: as §1
Sequence of High affinity cAMP-specific and IBMX-insensitive 3',5'-cyclic phosphodiesterase 8A (Homo sapiens) (O60658 whole entry): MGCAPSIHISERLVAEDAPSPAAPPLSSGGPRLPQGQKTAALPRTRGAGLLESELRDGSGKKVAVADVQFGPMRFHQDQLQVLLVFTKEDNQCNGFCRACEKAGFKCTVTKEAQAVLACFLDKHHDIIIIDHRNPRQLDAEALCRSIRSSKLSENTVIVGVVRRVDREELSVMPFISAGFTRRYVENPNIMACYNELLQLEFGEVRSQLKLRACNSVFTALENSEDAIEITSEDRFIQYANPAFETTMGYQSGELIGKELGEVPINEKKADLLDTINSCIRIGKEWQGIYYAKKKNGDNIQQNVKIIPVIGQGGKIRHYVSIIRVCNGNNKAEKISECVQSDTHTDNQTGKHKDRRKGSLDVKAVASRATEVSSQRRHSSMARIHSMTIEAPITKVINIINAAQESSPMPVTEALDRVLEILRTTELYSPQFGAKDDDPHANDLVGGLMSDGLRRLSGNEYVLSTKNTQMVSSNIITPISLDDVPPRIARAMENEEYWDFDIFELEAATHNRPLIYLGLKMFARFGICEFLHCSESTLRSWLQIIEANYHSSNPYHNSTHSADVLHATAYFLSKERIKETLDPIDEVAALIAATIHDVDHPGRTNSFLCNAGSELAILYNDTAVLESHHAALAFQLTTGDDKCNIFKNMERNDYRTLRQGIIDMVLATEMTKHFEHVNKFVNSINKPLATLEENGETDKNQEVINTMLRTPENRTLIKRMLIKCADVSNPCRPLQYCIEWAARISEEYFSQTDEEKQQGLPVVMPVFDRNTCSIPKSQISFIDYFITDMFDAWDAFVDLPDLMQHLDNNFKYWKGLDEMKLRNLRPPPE

[10] = molecular target: High affinity 3',5'-cyclic-AMP phosphodiesterase 7A (Homo sapiens) (UniProt Q13946); conditions: 10 uM
Sequence of High affinity 3',5'-cyclic-AMP phosphodiesterase 7A (Homo sapiens) (Q13946 whole entry): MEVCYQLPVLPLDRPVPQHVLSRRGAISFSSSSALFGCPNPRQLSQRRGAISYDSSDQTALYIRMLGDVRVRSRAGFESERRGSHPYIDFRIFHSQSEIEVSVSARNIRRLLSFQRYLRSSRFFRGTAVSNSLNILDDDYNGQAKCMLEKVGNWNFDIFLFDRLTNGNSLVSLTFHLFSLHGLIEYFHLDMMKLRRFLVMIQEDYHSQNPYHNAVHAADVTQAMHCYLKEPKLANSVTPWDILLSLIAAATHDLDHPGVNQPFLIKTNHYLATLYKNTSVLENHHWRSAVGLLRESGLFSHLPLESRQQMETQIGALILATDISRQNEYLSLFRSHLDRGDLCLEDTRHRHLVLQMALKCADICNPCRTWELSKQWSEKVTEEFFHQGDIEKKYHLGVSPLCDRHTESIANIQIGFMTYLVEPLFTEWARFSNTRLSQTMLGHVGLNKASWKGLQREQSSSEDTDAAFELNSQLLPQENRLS

[11] = molecular target: High affinity cGMP-specific 3',5'-cyclic phosphodiesterase 9A (Homo sapiens) (UniProt O76083); experiment: Inhibition of human PDE9A2 using AM-Cyclic-3',5'-AMP at 10 uM after 60 mins by fluorescence polarization assay; summary of the method: as §1
[12] = molecular target: Dual 3',5'-cyclic-AMP and -GMP phosphodiesterase 11A (Homo sapiens) (UniProt Q9HCR9); conditions: 10 uM
Sequence of Dual 3',5'-cyclic-AMP and -GMP phosphodiesterase 11A (Homo sapiens) (Q9HCR9 whole entry, looked up): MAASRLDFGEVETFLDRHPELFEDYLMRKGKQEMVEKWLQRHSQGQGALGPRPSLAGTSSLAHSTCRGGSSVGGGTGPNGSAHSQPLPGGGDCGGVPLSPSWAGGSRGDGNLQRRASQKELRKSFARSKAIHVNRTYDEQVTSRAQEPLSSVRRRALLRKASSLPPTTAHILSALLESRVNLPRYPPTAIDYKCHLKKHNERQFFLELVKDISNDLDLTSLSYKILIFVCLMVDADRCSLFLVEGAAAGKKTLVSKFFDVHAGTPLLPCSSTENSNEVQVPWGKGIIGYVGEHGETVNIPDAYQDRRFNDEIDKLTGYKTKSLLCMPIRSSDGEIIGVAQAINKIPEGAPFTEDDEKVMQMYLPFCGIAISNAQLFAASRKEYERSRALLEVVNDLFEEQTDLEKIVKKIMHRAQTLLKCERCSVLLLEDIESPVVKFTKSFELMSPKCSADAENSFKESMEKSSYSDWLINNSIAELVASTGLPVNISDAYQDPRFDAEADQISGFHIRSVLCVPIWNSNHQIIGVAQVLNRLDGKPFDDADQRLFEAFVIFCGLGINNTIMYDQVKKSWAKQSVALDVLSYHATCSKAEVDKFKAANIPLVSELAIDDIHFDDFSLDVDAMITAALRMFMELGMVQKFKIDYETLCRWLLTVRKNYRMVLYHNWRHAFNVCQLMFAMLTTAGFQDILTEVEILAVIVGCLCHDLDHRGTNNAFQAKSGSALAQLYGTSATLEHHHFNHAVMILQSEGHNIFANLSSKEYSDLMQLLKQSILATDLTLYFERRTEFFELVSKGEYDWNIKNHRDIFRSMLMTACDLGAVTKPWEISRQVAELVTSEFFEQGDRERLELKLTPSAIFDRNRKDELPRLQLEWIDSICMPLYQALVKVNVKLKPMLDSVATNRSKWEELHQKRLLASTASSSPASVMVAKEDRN

[13] = molecular target: Dual specificity calcium/calmodulin-dependent 3',5'-cyclic nucleotide phosphodiesterase 1A (Homo sapiens) (UniProt P54750); experiment: Inhibition of human PDE1A using AM-Cyclic-3',5'-AMP at 10 uM after 60 mins by fluorescence polarization assay; summary of the method: as §1
[14] = molecular target: cGMP-dependent 3',5'-cyclic phosphodiesterase (Homo sapiens) (UniProt O00408); conditions: 10 uM
Sequence of cGMP-dependent 3',5'-cyclic phosphodiesterase (Homo sapiens) (O00408 whole entry): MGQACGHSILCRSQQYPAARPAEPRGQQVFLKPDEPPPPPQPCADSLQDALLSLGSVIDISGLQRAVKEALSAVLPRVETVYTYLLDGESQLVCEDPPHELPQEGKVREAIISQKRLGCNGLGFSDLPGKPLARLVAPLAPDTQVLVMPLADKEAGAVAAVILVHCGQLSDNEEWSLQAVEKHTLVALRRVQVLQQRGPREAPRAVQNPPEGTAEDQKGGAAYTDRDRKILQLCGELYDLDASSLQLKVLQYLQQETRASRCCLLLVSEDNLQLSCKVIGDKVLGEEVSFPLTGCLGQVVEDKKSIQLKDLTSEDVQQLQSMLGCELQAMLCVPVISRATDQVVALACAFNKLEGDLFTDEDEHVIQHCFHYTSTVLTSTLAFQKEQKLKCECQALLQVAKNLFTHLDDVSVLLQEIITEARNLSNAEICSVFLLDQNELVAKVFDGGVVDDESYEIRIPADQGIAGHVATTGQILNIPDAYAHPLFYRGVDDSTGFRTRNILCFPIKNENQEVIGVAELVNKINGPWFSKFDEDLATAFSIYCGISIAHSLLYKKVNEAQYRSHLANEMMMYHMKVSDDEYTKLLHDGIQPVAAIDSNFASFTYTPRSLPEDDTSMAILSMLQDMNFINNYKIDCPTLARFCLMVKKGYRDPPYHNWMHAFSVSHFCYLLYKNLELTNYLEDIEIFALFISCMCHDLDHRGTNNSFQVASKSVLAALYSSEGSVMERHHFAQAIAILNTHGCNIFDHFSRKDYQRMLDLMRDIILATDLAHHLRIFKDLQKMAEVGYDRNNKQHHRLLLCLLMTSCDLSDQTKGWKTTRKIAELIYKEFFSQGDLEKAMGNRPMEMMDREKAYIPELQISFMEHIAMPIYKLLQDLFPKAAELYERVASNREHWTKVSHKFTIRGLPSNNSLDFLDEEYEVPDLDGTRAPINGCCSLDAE

[15] = molecular target: cGMP-specific 3',5'-cyclic phosphodiesterase (Homo sapiens) (UniProt O76074); experiment: Inhibition of human PDE5A using AM-Cyclic-3',5'-AMP at 10 uM after 60 mins by fluorescence polarization assay; summary of the method: as §1
[16] = molecular target: cGMP-inhibited 3',5'-cyclic phosphodiesterase 3B (Homo sapiens) (UniProt Q13370); conditions: 10 uM

COc1ccc(CNC(=O)c2ccc(OC(F)F)c(OCC3CC3)c2)cc1OC
IC50 (Phosphodiesterase 4): > 100 µM

COc1ccc(CNC(=O)c2ccc(OC)c(OCC3CC3)c2)cc1OC
IC50 (Phosphodiesterase 4): > 100 µM

COc1ccc(CNC(=O)c2ccc(OC)c(OCC3CC3)c2)cc1
IC50 [1]: 342 nM
IC50 (Phosphodiesterase 4): 0.91 µM
Ratio IC50 (Homo sapiens [2]): 3.2
IC50 [3]: 1090 nM

COc1ccccc1OCCNC(=O)c1ccc(OC(F)F)c(OC2CCCC2)c1
IC50 (Phosphodiesterase 4): 12.4 µM

COc1ccc(Cc2ccc(NC(N)=O)cc2)cc1-c1cccc(Cl)c1
Ratio IC50 (Homo sapiens [4]): 54

COc1ccc(CNC(=O)c2ccc(OC)c(OC3CCCC3)c2)cc1OC
IC50 (Phosphodiesterase 4): > 100 µM

COc1ccc(CNC(=O)c2ccc(OC(F)F)c(OCC3CC3)c2)cc1
IC50 [1]: 108 nM
IC50 (Phosphodiesterase 4): 0.41 µM
Ratio IC50 (Homo sapiens [2]): 2.8
IC50 [3]: 301 nM

COc1ccccc1OCCNC(=O)c1ccc(OC(F)F)c(OCC2CC2)c1
IC50 (Phosphodiesterase 4): 6.9 µM

COc1ccc(/C=N/OCC(O)CNN2CC(C)OC(C)C2)cc1OC1CCCC1 (stereo not drawn)
Ratio IC50 (Homo sapiens [5]): 85

O=C(NCc1ccccc1)c1ccc(OC(F)F)c(OCC2CC2)c1
IC50 (Phosphodiesterase 4): 2.1 µM

COc1ccccc1OCCNC(=O)c1ccc(OC)c(OC2CCCC2)c1
IC50 (Phosphodiesterase 4): 18.3 µM

COc1ccccc1OCCNc1ccc(=O)n(Cc2ccc(OC)c(-c3cccc(Cl)c3)c2)n1
Ratio IC50 (Homo sapiens [6]): 13

O=C(NCc1ccccc1)c1ccc(OC(F)F)c(OC2CCCC2)c1
IC50 (Phosphodiesterase 4): 2.2 µM

COc1ccc(CNC(=O)c2ccc(OC)c(OC3CCCC3)c2)cc1
IC50 [1]: 284 nM
IC50 (Phosphodiesterase 4): 0.96 µM
Ratio IC50 (Homo sapiens [2]): 3.6
IC50 [3]: 1030 nM

COc1ccc(CNC(=O)c2ccc(OC(F)F)c(OC3CCCC3)c2)cc1OC
IC50 (Phosphodiesterase 4): > 100 µM

COc1ccccc1OCCNC(=O)c1ccc(OC)c(OCC2CC2)c1
IC50 (Phosphodiesterase 4): 11.1 µM

COc1ccc([C@H](C)NC(=O)c2cccnc2Oc2ccc(F)cc2)cc1
Ratio IC50 (Homo sapiens [7]): 142

COc1ccc(CNC(=O)c2ccc(OC(F)F)c(OC3CCCC3)c2)cc1
inhibition [8]: 1%
IC50 [1]: 94 nM
inhibition [9]: 10%
IC50 (Phosphodiesterase 4): 1.1 µM
inhibition [10]: 3%
inhibition [11]: 6%
inhibition [12]: 2%
inhibition [13]: 11%
inhibition [14]: 2%
inhibition [15]: 16%
inhibition [16]: 2%
IC50 [3]: 976 nM
